In ChEMBL document CHEMBL4330127, “Discovery of Novel Pyruvate Dehydrogenase Kinase 4 Inhibitors for Potential Oral Treatment of Metabolic Diseases” (J Med Chem, 2019):

Assays:
[1] = biological target: [Pyruvate dehydrogenase (acetyl-transferring)] kinase isozyme 4, mitochondrial (Homo sapiens, UniProt Q16654); assay: Inhibition of PDK4 in HEK293T cells assessed as reduction in PDHE1alpha phosphorylation at Ser-232 residue by measuring phosphorylated PDHE1alpha level at 10 uM after 24 hrs by Western blot analysis; type: cell-based
Summary of the method: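 HEK293T cells grown in high-glucose DMEM with 10% FBS at 37 °C, 5% CO2. Medium renewed after 24 h, then cells exposed to compound for 24 h and lysed. 20 μg protein per lane Western blotted with antibodies to phospho-PDHE1α Ser232, Ser293 and Ser300 and to total PDHE1α. Band intensity quantified relative to control; triplicate.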

Cytochrome P450 2C19 = Cytochrome P450 2C19 (Homo sapiens, UniProt P33261); assay: Inhibition of CYP2C19 in human liver microsomes assessed as reduction in omeprazole hydroxylation by tandem mass spectrometry analysis; type: ADME
Summary of the method: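 Pooled human liver microsomes incubated with compound at 0–50 μM final; CYP probe activities (phenacetin O-deethylation for 1A2, tolbutamide 4-hydroxylation for 2C9, omeprazole hydroxylation for 2C19, dextromethorphan O-demethylation for 2D6) run as a cocktail incubation and quantified by tandem MS; duplicates; IC50 derived.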

HCT-116 = assay: Induction of apoptosis in human HCT116 cells assessed as necrotic cells at 25 uM after 24 hrs in presence of oxaliplatin by Annexin V/propidium iodide staining based flow cytometry (reference value: 21.2%); type: functional
RKO = assay: Cell cycle arrest in human RKO cells assessed as accumulation at sub-G1 phase at 25 uM after 24 hrs in presence of oxaliplatin propidium iodide staining based flow cytometry (reference value: 12%); type: functional
Summary of the method: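 HCT116 and RKO cells were treated with compound alone or with oxaliplatin for 24 h before harvest. Cells were stained with propidium iodide, and DNA content was analysed by flow cytometry. Cell-cycle phase populations, including sub-G1, are given as percentages.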

Chain of [Pyruvate dehydrogenase (acetyl-transferring)] kinase isozyme 4, mitochondrial (Q16654 whole entry, looked up): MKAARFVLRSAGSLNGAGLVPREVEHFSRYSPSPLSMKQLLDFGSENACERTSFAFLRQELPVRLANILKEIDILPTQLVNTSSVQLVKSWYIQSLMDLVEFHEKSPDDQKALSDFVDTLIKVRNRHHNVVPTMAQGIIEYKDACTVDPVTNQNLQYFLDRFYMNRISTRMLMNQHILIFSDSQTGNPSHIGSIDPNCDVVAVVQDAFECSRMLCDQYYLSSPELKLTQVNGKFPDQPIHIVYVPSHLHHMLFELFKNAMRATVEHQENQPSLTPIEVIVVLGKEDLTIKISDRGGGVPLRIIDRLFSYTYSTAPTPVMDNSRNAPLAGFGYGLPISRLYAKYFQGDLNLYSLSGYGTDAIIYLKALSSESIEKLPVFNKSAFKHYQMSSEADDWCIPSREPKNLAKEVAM
Chain of Cytochrome P450 2C19 (P33261 whole entry): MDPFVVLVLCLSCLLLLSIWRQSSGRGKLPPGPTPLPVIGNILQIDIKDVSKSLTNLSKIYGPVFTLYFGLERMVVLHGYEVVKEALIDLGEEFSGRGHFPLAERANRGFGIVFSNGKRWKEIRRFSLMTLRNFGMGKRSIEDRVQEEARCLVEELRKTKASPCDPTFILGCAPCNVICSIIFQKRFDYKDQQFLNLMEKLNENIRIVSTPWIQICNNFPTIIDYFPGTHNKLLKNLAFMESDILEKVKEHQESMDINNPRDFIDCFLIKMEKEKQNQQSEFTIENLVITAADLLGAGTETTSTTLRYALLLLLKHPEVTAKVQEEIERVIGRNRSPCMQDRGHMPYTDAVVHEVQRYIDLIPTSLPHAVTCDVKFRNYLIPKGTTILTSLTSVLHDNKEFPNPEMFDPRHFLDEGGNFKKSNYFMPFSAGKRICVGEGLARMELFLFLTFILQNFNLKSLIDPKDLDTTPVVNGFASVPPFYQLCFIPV

Compound `Cl.O=C1c2ccccc2C(=O)c2c1cccc2-c1cnn(C2CCNCC2)c1` has a fold change (FC) [1] of 0.04, an IC50 (Cytochrome P450 2C19) of 42.4 µM and an Activity (HCT-116) of 25.9%. The Activity (RKO) was 67.4%.
